The results in this text go back to ChEMBL document CHEMBL4138201, “Synthesis and biological evaluation of sulfur-containing shikonin oxime derivatives as potential antineoplastic agents” (Eur J Med Chem, 2018).

One assay deals with Bel-7402. As to the kind of experiment: Cytotoxicity against human Bel7402 cells after 48 hrs by MTT assay. The format is functional, cell-based. The conditions noted are these: Bel-7402, 48 h. Summed up:
(§1)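 MTT colorimetric assay. Shikonin and 5-fluorouracil served as reference agents. IC₅₀ obtained by linear regression of each compound's concentration–response curve.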

Assay [1] is described as follows: Cytotoxicity against human HSF cells after 48 hrs by MTT assay. The format is cell-based. A digest of the protocol:
as §1

Assay [2] can be described thus: Induction of NO release in phosphate buffer at pH 7.4 at 0.1 mM measured after 1 hr in presence of N-acetylcysteine by Griess assay. It is filed as functional. Summed up: (§2)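 Percentage of NO released in vitro measured by Griess assay against a standard curve. Incubation in 0.5 mM N-acetylcysteine, read hourly from 1 to 6 h.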
The subject of the next assay is HCT-15. As to the kind of experiment: Cytotoxicity against human HCT15 cells after 48 hrs by MTT assay. It is filed as functional, cell-based. The conditions noted are these: HCT-15, 48 h. A digest of the protocol: as §1
A short description of assay [3]: Induction of NO release in phosphate buffer at pH 7.4 at 0.1 mM measured after 6 hrs in presence of N-acetylcysteine by Griess assay. It is filed as functional. A digest of the protocol: as §2
Another assay deals with MCF7. As to the kind of experiment: Cytotoxicity against human MCF7 cells after 48 hrs by MTT assay. The conditions noted are these: MCF7, 48 h. The format is functional, cell-based. Summed up: as §1
The nature of assay [4]: Induction of NO release in phosphate buffer at pH 7.4 at 0.1 mM measured after 3 hrs in presence of N-acetylcysteine by Griess assay. The format is functional. A digest of the protocol:
as §2

Assay [5] is described as follows: Induction of NO release in phosphate buffer at pH 7.4 at 0.1 mM measured after 2 hrs in presence of N-acetylcysteine by Griess assay. It is filed as functional. A digest of the protocol:
as §2

Assay [6] can be described thus: Induction of NO release in phosphate buffer at pH 7.4 at 0.1 mM measured after 4 hrs in presence of N-acetylcysteine by Griess assay. It is filed as functional. Summed up:
as §2

Another assay relates to MGC-803. As to the kind of experiment: Cytotoxicity against human MGC803 cells after 48 hrs by MTT assay. It is filed as functional, cell-based. As to conditions: MGC-803, 48 h. Summed up: as §1
Assay [7] in a line: Induction of NO release in phosphate buffer at pH 7.4 at 0.1 mM measured after 5 hrs in presence of N-acetylcysteine by Griess assay. The format is functional. Summed up: as §2

A value given as a limit tells only on which side of the number the result lay.

Consider `COc1cc(C(CC=C(C)C)SCCC(C)C)c(OC)c2c1/C(=N/O)C=C/C2=N\O` (stereo not drawn), for which the IC50 with Bel-7402 was 5.43 µM; in assay [1], greater than 50 µM; in the assay on HCT-15 it was 1.14 µM; in the assay on MCF7, 27.2 µM; in the assay with MGC-803 it was 3.36 µM. For the same compound, the Activity in assay [2] is 0.023%; in assay [3], 0.024%; in assay [4], 0.033%; in assay [5], 0.027%; in assay [6], 0.038%; in assay [7], 0.029%.

In the case of `COc1ccc(C(=O)SC(CC=C(C)C)c2cc(OC)c3c(c2OC)/C(=N/O)C=C/C3=N\O)cc1OC` (stereo not drawn), the IC50 in the assay with Bel-7402 is 0.66 µM; in assay [1] it was greater than 50 µM; in the assay with HCT-15 it was 0.39 µM; with MCF7, 14.9 µM; in the assay with MGC-803, 1.17 µM. Further, the Activity is 0.041% in assay [2]; 0.065% in assay [3]; 0.063% in [4]; 0.05% in [5]; 0.079% in [6]; 0.073% in assay [7].

As for `COc1ccc(C(=O)SC(CC=C(C)C)c2cc(OC)c3c(c2OC)/C(=N/O)C=C/C3=N\O)cc1` (stereo not drawn), the IC50 was 1.09 µM with Bel-7402; greater than 50 µM in [1]; 0.61 µM with HCT-15; 17.1 µM in the assay on MCF7; 0.93 µM with MGC-803. Further, the Activity in assay [2] was found to be 0.038%; in [3] it was 0.053%; in assay [4] it was 0.058%; in [5], 0.045%; in assay [6] it was 0.064%; in assay [7] it was 0.059%.

In the case of `COc1cc([C@H](CC=C(C)C)SC(=O)c2ccccc2)c(OC)c2c1/C(=N/O)C=C/C2=N\O`, the IC50 in the assay on Bel-7402 is 1.48 µM; in assay [1] it was greater than 50 µM; in the assay on HCT-15, 0.59 µM; in the assay with MCF7 it was 18.1 µM; in the assay on MGC-803, 1.26 µM.

Consider `COc1cccc(C(=O)SC(CC=C(C)C)c2cc(OC)c3c(c2OC)/C(=N/O)C=C/C3=N\O)c1` (stereo not drawn), for which the IC50 in the assay with Bel-7402 was 5.54 µM; in [1] it was greater than 50 µM; in the assay on HCT-15, 1.67 µM; in the assay on MCF7 it was 35.2 µM; in the assay on MGC-803, 4.25 µM.

Consider `COc1cc(C(CC=C(C)C)SC(C)=O)c(OC)c2c1/C(=N/O)C=C/C2=N\O` (stereo not drawn), for which the IC50 in the assay with Bel-7402 is 3.65 µM; in [1], greater than 50 µM; with HCT-15, 1.22 µM; in the assay with MCF7, 23.5 µM; in the assay with MGC-803, 2.49 µM.

As to `O=c1[nH]cc(F)c(=O)[nH]1` [FLUOROURACIL], the IC50 in the assay on Bel-7402 is 20.9 µM; in assay [1] it was greater than 50 µM; in the assay with HCT-15, 7.53 µM; in the assay on MCF7, 29 µM; with MGC-803, greater than 50 µM.

Regarding `COc1cc(C(CC=C(C)C)SC(=O)c2ccc([N+](=O)[O-])cc2)c(OC)c2c1/C(=N/O)C=C/C2=N\O` (stereo not drawn), the IC50 with Bel-7402 is 12.6 µM; in assay [1] it was greater than 50 µM; with HCT-15, 5.09 µM; in the assay on MCF7, 44.7 µM; in the assay with MGC-803, 9.3 µM.

As for `COc1cc(C(=O)S[C@@H](CC=C(C)C)c2cc(OC)c3c(c2OC)/C(=N/O)C=C/C3=N\O)cc(OC)c1OC`, the IC50 is 0.63 µM in the assay on Bel-7402; greater than 50 µM in assay [1]; 0.34 µM in the assay with HCT-15; 11.8 µM in the assay with MCF7; 0.97 µM in the assay on MGC-803.

Consider `COc1cc(C(CC=C(C)C)SC(=O)c2cccc(F)c2)c(OC)c2c1/C(=N/O)C=C/C2=N\O` (stereo not drawn), for which the IC50 in the assay on Bel-7402 was 8.9 µM; in assay [1] it was greater than 50 µM; in the assay with HCT-15, 2.71 µM; in the assay with MCF7, 38.9 µM; in the assay with MGC-803, 6.47 µM.

For `CCC(=O)SC(CC=C(C)C)c1cc(OC)c2c(c1OC)/C(=N/O)C=C/C2=N\O` (stereo not drawn), the IC50 in the assay with Bel-7402 is 2.73 µM; in [1], greater than 50 µM; with HCT-15, 1.35 µM; with MCF7 it was 26.1 µM; with MGC-803 it was 3.06 µM.
